Experimental data gathered from unrelated publications.
Compare with care: the assays were run in different laboratories.
Route: oral

| Compound | species | matrix | dose | time | notes | concentration |
| --- | --- | --- | --- | --- | --- | --- |
| CCc1cc(-c2noc(-c3cc(OC)nc(C4CCCC4)c3)n2)cc(C)c1OC[C@@H](O)CO | Wistar rat | plasma | 0.3 mg/kg | 24 h | single dose | 5 ng/mL |
| COc1nc(-c2cc(C)c(N[C@@H](C)c3cc(F)cc(F)c3)nn2)ccc1-n1cnc(C)c1 | male Sprague-Dawley rat | CSF | 5 mg/kg | 4 h | multiple doses, once daily | 15.3 ng/mL |
| COc1ccc2c(=O)n(C)c(-c3ccccc3)nc2c1 | male Sprague-Dawley rat | lung | 30 mg/kg | 30 min |  | 2.5 ng/mL |
| Cc1noc(C)c1Cn1cc(N2C(=O)CN(Cc3cccc(O)c3)C2=O)cn1 | male Sprague-Dawley rat | plasma | 10 mg/kg | 1 h |  | 8.29 ng/mL |
| COc1cccc(-c2n[nH]c(SCc3ccccn3)n2)c1OC | male Sprague-Dawley rat | plasma | 10 mg/kg | 1 h | single dose | 10400 ng/mL |
| Cc1noc(C)c1Cn1cc(N2C(=O)N(Cc3cccc(O)c3)C(C)(C)C2=O)cn1 | male Sprague-Dawley rat | plasma | 100 mg/kg | 8 h | single dose | 5.2 ng/mL |
| Cc1ccc(-c2cc(C(F)(F)F)nn2-c2ccc(S(N)(=O)=O)cc2)cc1 | male Sprague-Dawley rat | plasma | 20 mg/kg | 8 h |  | 0.91 µM |
| CCOC(=O)[C@@]12C[C@@H]1[C@@H](n1ccc3c(NC)nc(C#Cc4ccc(Cl)s4)nc31)[C@H](O)[C@@H]2O | male Sprague-Dawley rat | plasma | 1 mg/kg | 1 h |  | 9.55 ng/mL |
| CN(C(=O)n1cnc(-c2ccc[n+]([O-])c2)c1)C1CCCCC1 | Wistar rat | plasma | 10 mg/kg | 8 h |  | 278 ng/mL |
| COc1ccc(C)c2sc(NC(=O)c3ccncc3)nc12 | rat | brain | 10 mg/kg | 1 h |  | ~10 µM |
